Data as given in ChEMBL document CHEMBL2046324, “Synthesis and biological evaluation of 1-arylsulfonyl-5-(N-hydroxyacrylamide)indoles as potent histone deacetylase inhibitors with antitumor activity in vivo” (J Med Chem, 2012).
In brackets after ≈: the same amount, converted by molar mass.

Assays:
CYP1A2 = biological target: T1, CYP1A2 (Homo sapiens, UniProt P05177); assay: Inhibition of CYP1A2 at 10 uM; format: ADME
T1 sequence (P05177 whole entry): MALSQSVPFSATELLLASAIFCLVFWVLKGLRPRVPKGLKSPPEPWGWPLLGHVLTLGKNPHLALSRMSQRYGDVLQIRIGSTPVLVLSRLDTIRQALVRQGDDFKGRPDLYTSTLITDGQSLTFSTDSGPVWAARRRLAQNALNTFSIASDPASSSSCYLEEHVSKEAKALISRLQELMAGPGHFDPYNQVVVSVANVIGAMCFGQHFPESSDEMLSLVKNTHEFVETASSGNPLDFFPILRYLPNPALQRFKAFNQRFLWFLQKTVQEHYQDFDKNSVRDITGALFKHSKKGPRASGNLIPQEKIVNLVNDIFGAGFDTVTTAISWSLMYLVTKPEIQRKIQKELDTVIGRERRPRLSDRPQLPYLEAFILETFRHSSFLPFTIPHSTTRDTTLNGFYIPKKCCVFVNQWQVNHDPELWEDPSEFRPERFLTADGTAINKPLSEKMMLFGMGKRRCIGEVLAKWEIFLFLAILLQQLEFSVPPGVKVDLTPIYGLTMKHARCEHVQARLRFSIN

CYP2C19 = CYP2C19 (Homo sapiens, UniProt P33261); assay: Inhibition of CYP2C19 at 10 uM; format: ADME
Sequence of CYP2C19 (P33261 whole entry): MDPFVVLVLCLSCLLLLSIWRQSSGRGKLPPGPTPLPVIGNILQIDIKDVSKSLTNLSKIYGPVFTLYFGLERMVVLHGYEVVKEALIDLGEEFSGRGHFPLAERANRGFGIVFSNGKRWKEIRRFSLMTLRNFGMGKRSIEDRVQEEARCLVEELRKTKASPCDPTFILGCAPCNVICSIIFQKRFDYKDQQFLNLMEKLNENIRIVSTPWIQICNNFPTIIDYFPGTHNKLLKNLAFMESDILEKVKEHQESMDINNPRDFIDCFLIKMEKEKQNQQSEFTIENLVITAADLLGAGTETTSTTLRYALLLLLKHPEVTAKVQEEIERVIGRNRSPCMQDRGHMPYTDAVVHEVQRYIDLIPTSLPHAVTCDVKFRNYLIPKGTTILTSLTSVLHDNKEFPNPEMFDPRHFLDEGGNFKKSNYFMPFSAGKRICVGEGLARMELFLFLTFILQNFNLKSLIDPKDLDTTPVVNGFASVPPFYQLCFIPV

CYP2C8 = biological target: T2, CYP2C8 (Homo sapiens, UniProt P10632); assay: Inhibition of CYP2C8 at 10 uM; format: ADME
T2 sequence (P10632 whole entry): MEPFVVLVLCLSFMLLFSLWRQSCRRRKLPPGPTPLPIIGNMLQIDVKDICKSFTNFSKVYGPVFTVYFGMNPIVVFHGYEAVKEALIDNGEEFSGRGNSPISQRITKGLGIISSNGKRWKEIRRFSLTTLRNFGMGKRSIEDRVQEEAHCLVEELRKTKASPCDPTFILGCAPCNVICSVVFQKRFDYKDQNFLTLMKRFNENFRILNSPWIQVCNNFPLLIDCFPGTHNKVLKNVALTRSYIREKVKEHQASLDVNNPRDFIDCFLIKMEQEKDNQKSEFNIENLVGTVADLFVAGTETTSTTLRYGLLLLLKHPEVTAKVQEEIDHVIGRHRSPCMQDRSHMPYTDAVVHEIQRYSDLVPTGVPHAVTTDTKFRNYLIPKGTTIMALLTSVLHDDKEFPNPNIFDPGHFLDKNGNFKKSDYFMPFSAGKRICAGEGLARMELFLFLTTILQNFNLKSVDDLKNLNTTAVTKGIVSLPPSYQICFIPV

CYP2C9 = CYP2C9 (Homo sapiens, UniProt P11712); assay: Inhibition of CYP2C9 at 10 uM; format: ADME
Sequence of CYP2C9 (P11712 whole entry): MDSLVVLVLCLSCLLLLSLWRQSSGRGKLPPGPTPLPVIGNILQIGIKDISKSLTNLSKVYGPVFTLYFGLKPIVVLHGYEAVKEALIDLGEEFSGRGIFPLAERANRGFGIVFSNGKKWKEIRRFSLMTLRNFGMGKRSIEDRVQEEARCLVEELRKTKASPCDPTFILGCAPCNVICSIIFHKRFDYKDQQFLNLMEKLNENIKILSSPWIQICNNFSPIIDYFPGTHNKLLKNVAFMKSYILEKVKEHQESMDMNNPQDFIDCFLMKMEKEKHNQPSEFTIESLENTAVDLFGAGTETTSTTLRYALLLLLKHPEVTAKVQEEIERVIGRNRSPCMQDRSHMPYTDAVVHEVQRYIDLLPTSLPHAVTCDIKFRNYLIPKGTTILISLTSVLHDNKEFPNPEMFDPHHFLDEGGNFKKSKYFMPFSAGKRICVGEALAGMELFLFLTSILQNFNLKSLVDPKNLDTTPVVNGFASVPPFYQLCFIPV

CYP2D6 = CYP2D6 (Homo sapiens, UniProt P10635); assay: Inhibition of CYP2D6 at 10 uM; format: ADME
Sequence of CYP2D6 (P10635 whole entry): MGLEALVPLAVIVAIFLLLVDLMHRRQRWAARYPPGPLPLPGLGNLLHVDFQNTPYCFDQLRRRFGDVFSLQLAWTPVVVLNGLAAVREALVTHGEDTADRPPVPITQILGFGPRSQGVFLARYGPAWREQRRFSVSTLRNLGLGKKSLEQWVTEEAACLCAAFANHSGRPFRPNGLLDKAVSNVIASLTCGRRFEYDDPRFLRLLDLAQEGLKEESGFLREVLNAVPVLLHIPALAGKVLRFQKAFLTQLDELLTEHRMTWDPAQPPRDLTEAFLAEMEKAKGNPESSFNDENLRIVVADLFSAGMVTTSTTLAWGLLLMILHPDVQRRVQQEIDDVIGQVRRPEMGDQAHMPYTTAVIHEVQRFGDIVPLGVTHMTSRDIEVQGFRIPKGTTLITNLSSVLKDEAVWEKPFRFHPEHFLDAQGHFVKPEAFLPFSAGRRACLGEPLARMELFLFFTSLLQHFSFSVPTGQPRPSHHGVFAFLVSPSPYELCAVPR

CYP2E1 = CYP2E1 (Homo sapiens, UniProt P05181); assay: Inhibition of CYP2E1 at 10 uM; format: ADME
Sequence of CYP2E1 (P05181 whole entry): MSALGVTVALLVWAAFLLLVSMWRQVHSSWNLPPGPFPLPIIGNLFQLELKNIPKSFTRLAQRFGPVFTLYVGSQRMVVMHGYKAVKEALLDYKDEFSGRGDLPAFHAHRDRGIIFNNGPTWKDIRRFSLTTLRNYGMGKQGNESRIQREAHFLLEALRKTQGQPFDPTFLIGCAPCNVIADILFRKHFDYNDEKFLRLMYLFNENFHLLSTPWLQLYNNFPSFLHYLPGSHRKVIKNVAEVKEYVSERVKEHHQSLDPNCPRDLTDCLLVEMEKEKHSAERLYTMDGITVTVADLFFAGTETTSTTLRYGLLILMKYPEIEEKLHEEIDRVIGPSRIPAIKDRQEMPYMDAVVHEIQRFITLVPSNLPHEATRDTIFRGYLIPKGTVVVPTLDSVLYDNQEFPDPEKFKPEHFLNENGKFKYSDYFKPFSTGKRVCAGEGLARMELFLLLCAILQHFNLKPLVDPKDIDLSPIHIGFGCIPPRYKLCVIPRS

CYP3A4 = CYP3A4 (Homo sapiens, UniProt P08684); assay: Inhibition of CYP3A4 at 10 uM; format: ADME
Sequence of CYP3A4 (P08684 whole entry): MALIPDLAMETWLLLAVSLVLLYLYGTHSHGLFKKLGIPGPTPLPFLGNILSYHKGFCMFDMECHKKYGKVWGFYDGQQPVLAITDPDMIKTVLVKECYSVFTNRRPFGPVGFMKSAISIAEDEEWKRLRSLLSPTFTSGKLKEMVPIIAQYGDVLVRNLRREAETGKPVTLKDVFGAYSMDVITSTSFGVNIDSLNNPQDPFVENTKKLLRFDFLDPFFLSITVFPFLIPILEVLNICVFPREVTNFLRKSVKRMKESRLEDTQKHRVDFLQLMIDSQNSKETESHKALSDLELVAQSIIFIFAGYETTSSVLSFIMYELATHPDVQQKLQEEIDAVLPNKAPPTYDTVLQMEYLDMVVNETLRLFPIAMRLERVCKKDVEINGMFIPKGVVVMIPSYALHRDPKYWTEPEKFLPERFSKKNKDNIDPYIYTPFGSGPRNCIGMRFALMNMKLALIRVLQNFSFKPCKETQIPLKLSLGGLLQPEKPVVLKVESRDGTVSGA

[1] = Solubility of the compound in water after 24 hrs by HPLC analysis; format: physicochemical
[2] = Solubility of the compound in EtOH after 24 hrs by HPLC analysis; format: physicochemical
[3] = Clearance in Sprague-Dawley rat at 2 mg/kg, iv; format: ADME, organism-based; set-up: dose 2 mg/kg, route intravenous; conditions: in vivo
Procedure, shortened: (§1)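 Male Sprague-Dawley rats (250–350 g, 8–10 weeks), three per group. Single 2 mg/kg iv bolus into the jugular vein in PEG400/DMSO (80:20, v/v), or 20 mg/kg orally in 1% carboxymethyl cellulose plus 0.5% Tween 80. Plasma was assayed by LC-MS/MS (MRM) and analysed noncompartmentally.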

[4] = Volume of distribution at steady state in Sprague-Dawley rat at 2 mg/kg, iv; format: ADME, organism-based; set-up: dose 2 mg/kg, route intravenous; conditions: in vivo, read-out: Vdss; procedure, shortened: as §1
[5] = Half life in Sprague-Dawley rat at 2 mg/kg, iv; format: ADME, organism-based; set-up: dose 2 mg/kg, route intravenous; conditions: in vivo; procedure, shortened: as §1
[6] = AUC (0 to infinity) in Sprague-Dawley rat at 2 mg/kg, iv; format: ADME, organism-based; set-up: dose 2 mg/kg, route intravenous, time infinity; conditions: plasma; procedure, shortened: as §1
[7] = Half life in Sprague-Dawley rat at 20 mg/kg, po; format: ADME, organism-based; set-up: dose 20 mg/kg, route oral; conditions: in vivo; procedure, shortened: as §1
[8] = AUC (0 to infinity) in Sprague-Dawley rat at 20 mg/kg, po; format: ADME, organism-based; set-up: time infinity, dose 20 mg/kg, route oral; conditions: plasma; procedure, shortened: as §1
[9] = Tmax in Sprague-Dawley rat at 20 mg/kg, po; format: ADME, organism-based; set-up: dose 20 mg/kg, route oral; conditions: in vivo; procedure, shortened: as §1
[10] = Cmax in Sprague-Dawley rat at 20 mg/kg, po; format: ADME, organism-based; set-up: dose 20 mg/kg, route oral; conditions: in vivo; procedure, shortened: as §1
[11] = Oral bioavailability in Sprague-Dawley rat at 20 mg/kg; format: ADME, organism-based; conditions: in vivo; procedure, shortened: as §1
A549 [12] = assay: Antitumor activity against human A549 cells xenografted in nude mouse assessed as time to end point at 200 mg/kg, po administered QD till end point; format: functional
Procedure, shortened: (§2)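 At about 65 mm³ they were randomized, seven per group, and dosed po daily at 10 mL/kg in 0.5% carboxymethyl cellulose until a 1000 mm³ end point. Volume was w²l/2. TTE came from linear regression of log volume; TGD = T − C and %TGD = (T − C)/C × 100.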

A549 [13] = assay: Antitumor activity against human A549 cells xenografted in nude mouse assessed as time to end point at 100 mg/kg, po administered QD till end point; format: functional
A549 [14] = assay: Antitumor activity against human A549 cells xenografted in nude mouse assessed as tumor growth delay at 200 mg/kg, po administered QD till end point; format: functional; procedure, shortened: as §2
A549 [15] = assay: Antitumor activity against human A549 cells xenografted in nude mouse assessed as tumor growth delay at 100 mg/kg, po administered QD till end point; format: functional
A549 [16] = assay: Antitumor activity against human A549 cells xenografted in po dosed nude mouse assessed as tumor growth delay administered QD till end point; format: functional, organism-based
A549 [17] = assay: Antitumor activity against human A549 cells xenografted in nude mouse assessed as tumor growth inhibition at 200 mg/kg, po administered QD till end point; format: functional; conditions: read-out: GI
A549 [18] = assay: Antitumor activity against human A549 cells xenografted in nude mouse assessed as tumor growth inhibition at 100 mg/kg, po administered QD till end point; format: functional; conditions: read-out: GI
Procedure, shortened: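 A549 sc xenografts in female nude mice, seven per group, dosed po daily in 0.5% carboxymethyl cellulose (10 mL/kg) to a 1000 mm³ end point. Tumor volume was w²l/2. TGI was expressed as % T/C of tumor volumes, treated versus control, and compared with control by P value at the indicated days.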

Mus musculus [19] = assay: Toxicity in nude mouse bearing human A549 cells assessed as body weight change at 200 mg/kg, po QD; format: organism-based; set-up: dose 200 mg/kg, route oral; conditions: in vivo
Procedure, shortened: (§3)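 Nude mice bearing sc A549 xenografts were dosed po daily in 0.5% carboxymethyl cellulose at 10 mL/kg, scaled to body weight.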

Mus musculus [20] = assay: Toxicity in nude mouse bearing human A549 cells assessed as body weight change at 100 mg/kg, po QD; format: organism-based; set-up: dose 100 mg/kg, route oral; conditions: in vivo; procedure, shortened: as §3
Mus musculus [21] = assay: Toxicity in nude mouse bearing human A549 cells assessed as adverse effects at 200 mg/kg, po QD; format: organism-based; set-up: dose 200 mg/kg, route oral; conditions: in vivo
Mus musculus [22] = assay: Toxicity in nude mouse bearing human A549 cells assessed as adverse effects at 100 mg/kg, po QD; format: organism-based; set-up: dose 100 mg/kg, route oral; conditions: in vivo
cells = format: functional, Hep 3B2; conditions: Homo sapiens, Hep3B, 48 h
MDA-MB-231 = assay: cells; format: functional; conditions: Homo sapiens, MDA-MB-231, 48 h
PC-3 = assay: cells; format: functional; conditions: Homo sapiens, PC-3, 48 h
A549 [23] = assay: Growth inhibition of human A549 cells after 48 hrs by SRB assay; format: functional; conditions: Homo sapiens, A549, 48 h
Procedure, shortened: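 A549 cells were grown in RPMI 1640 with 10% FBS and 2 mM glutamine at 37 °C in 5% CO₂, then seeded in medium with 5% FBS. A 24 h TCA-fixed plate gave T₀. Cells were exposed to compound or DMSO for 48 h, fixed with 10% TCA and stained with 0.4% SRB; bound dye was solubilized in 10 mM Tris and read at 515 nm. GI₅₀ was the concentration halving net protein increase. At least three independent experiments.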

Tubulin (Homo sapiens) [24] = biological target: T3, Tubulin (Homo sapiens) (UniProt P68371+Q9H4B7+P0DPH7+P68366+Q13509+Q71U36+P04350+Q3ZCM7+P07437+P68363+Q9BQE3+Q6PEY2+Q13885+Q9BVA1+Q9BUF5); assay: Inhibition of HDAC in human PC3 cells assessed as tubulin acetylation after 48 hrs by Western blot analysis; conditions: PC-3
Tubulin (Homo sapiens) [25] = biological target: T3, Tubulin (Homo sapiens); assay: Inhibition of HDAC in human A549 cells assessed as tubulin acetylation after 48 hrs by Western blot analysis

## O=C(/C=C/c1ccc2c(ccn2S(=O)(=O)c2ccccc2)c1)NO
CYP1A2
  inhibition at 10 µM: 51%
CYP2C19
  inhibition at 10 µM: 78%
CYP2C8
  inhibition at 10 µM: 78%
CYP2C9
  inhibition at 10 µM: 22%
CYP2D6
  inhibition at 10 µM: 31%
CYP2E1
  inhibition at 10 µM: 22%
CYP3A4
  inhibition at 10 µM: 65%
[1]
  solubility at 24 h: < 1 µg/mL
[2]
  solubility at 24 h: 939 µg/mL (≈ 2740 µM)
[3]
  clearance: 35.5 mL/min/kg
[4]
  Vd: 2.1 L/kg
[5]
  half-life: 2.6 h
[6]
  AUC(0-inf): 927 ng·h/mL
[7]
  half-life: 5.5 h
[8]
  AUC(0-inf): 916 ng·h/mL
[9]
  Tmax: 1.7 h
[10]
  Cmax: 217 ng/mL
[11]
  bioavailability: 10%
A549 [12]
  Time: 39.8 days
A549 [13]
  Time: 36.2 days
A549 [14]
  Activity: 47%
A549 [15]
  Activity: 34%
A549 [16]
  Activity: Dose-dependent effect
A549 [17]
  inhibition in vivo at 200 mg/kg: 32.1%
A549 [18]
  inhibition in vivo at 100 mg/kg: 15%
Mus musculus [19]
  Activity: Non-toxic
Mus musculus [20]
  Activity: Non-toxic
Mus musculus [21]
  Activity: Non-toxic
Mus musculus [22]
  Activity: Non-toxic
cells
  GI50: 410 nM
MDA-MB-231
  GI50: 480 nM
PC-3
  GI50: 620 nM
A549 [23]
  GI50: 1020 nM
Tubulin (Homo sapiens) [24]
  inhibition: Dose-dependent effect
Tubulin (Homo sapiens) [25]
  inhibition: Dose-dependent effect
